Data taken from ChEMBL document CHEMBL4477175, “Sclerotiamide: The First Non-Peptide-Based Natural Product Activator of Bacterial Caseinolytic Protease P” (J Nat Prod, 2016).
Active and inactive are the calls of the source. No cut-off for these calls is given here. Bridge positions count the residues as written; N and C are the ends. Square brackets hold non-standard residues; d marks the D form. Peptide text beside a SMILES is read from it. * marks the point of attachment. X1 = O=C(/C=C/C=C/C=C/C=C/C=C/C(=O)*)NC1=C(O)CCC1=O; Pro(4R-Me) = C[C@H]1CN[C@H](C(=O)O)C1; NMeA = CN[C@@H](C)C(=O)O

How the values were obtained:
[1] = biological target: ATP-dependent Clp protease proteolytic subunit (Escherichia coli (strain K12)) (UniProt P0A6G7); assay: Activation of Escherichia coli BLR (DE3) ClpP using bovine milk FITC-beta casein as substrate assessed as change in relative fluorescent units at 50 uM preincubated for 15 mins followed by substrate addition measured every 30 mins for 6 hrs by fluorescence assay
How it was run: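 Single-concentration screen: 300 nM tetradecameric recombinant E. coli ClpP in 25 mM Tris-HCl pH 7.5, 100 mM KCl, preincubated with compound (50 µM) 15 min at 37 °C. FITC-β-casein added (final 1.92 µM). Kept at 37 °C; fluorescence (ex 485/em 538 nm) read every 30 min for 6 h. ΔRFU = well minus 1% DMSO well; hits had end-point above 22 500 RFU.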

[2] = biological target: T1, ATP-dependent Clp protease proteolytic subunit (Escherichia coli (strain K12), UniProt P0A6G7); assay: Activation of Escherichia coli BLR (DE3) ClpP using Abz-DFAPKMALVPYNO2 as substrate assessed as degradation of substrate peptide preincubated for 15 mins followed by substrate addition measured every 30 mins for 2 hrs by fluorescence assay
How it was run: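 His-tagged EcClpP, 25 nM tetradecamer, in 25 mM HEPES pH 7.5, 100 mM KCl, 5 mM MgCl2, 10% glycerol, 1 mM DTT. Preincubated with a concentration range of compound for 15 min at 30 °C, then 15 µM final decapeptide added. Read at 30 °C, ex 320/em 420 nm. DMSO-subtracted ΔRFU was fitted for apparent activation constant (Kapp).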

[3] = biological target: ATP-dependent Clp protease proteolytic subunit (Bacillus subtilis (strain 168)) (UniProt P80244); assay: Activation of Bacillus subtilis ClpP expressed in Escherichia coli BL21 (DE3) using beta casein as substrate at 25 uM preincubated for 15 mins followed by substrate addition measured every 30 mins by SDS-PAGE
How it was run: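 Recombinant His-tagged BsClpP (Ni-NTA then gel filtration), 420 nM tetradecamer in 25 mM Tris-HCl pH 7.5, 100 mM KCl, preincubated with compound for 15 min at 37 °C. Bovine β-casein added to 7.5 µM final. Reactions quenched in Laemmli buffer at 80 °C after 5 min, 30 min, 1 h and/or 2 h. Loss of the β-casein band was followed on a 10% Bis-Tris SDS gel.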

[4] = biological target: T1, ATP-dependent Clp protease proteolytic subunit; assay: Activation of Escherichia coli BLR (DE3) ClpP using FITC-beta casein as substrate assessed as degradation of substrate peptide preincubated for 15 mins followed by substrate addition measured every 30 mins for 6 hrs by fluorescence assay
Bacillus [5] = assay: Activation of Bacillus subtilis ClpP expressed in Escherichia coli BL21 (DE3) using FITC-beta casein as substrate assessed as degradation of substrate peptide at 25 uM preincubated for 15 mins followed by substrate addition measured every 30 mins for 6 hrs by fluorescence assay
[6] = biological target: ATP-dependent Clp protease proteolytic subunit (Escherichia coli (strain K12)) (UniProt P0A6G7); assay: Activation of Escherichia coli BLR (DE3) ClpP using beta casein as substrate at 50 uM preincubated for 15 mins followed by substrate addition measured every 30 mins by SDS-PAGE; settings: TDE = time-dependent effect
How it was run: (§1)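 His-tagged ClpP (E. coli or B. subtilis) expressed with IPTG overnight at 25 °C and purified by Ni-NTA and gel filtration. 420 nM tetradecamer in 25 mM Tris-HCl pH 7.5, 100 mM KCl, preincubated with compound 15 min at 37 °C. Bovine β-casein added (final 7.5 µM). Quenched in Laemmli buffer at 5 min, 30 min, 1 h and/or 2 h. β-Casein band loss read on 10% Bis-Tris SDS-PAGE.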

[7] = biological target: ATP-dependent Clp protease proteolytic subunit (Bacillus subtilis (strain 168)) (UniProt P80244); assay: Activation of Bacillus subtilis ClpP expressed in Escherichia coli BL21 (DE3) using beta casein as substrate at 50 uM preincubated for 15 mins followed by substrate addition measured every 30 mins by SDS-PAGE; how it was run: as §1
Bacillus [8] = assay: Activation of Bacillus subtilis ClpP expressed in Escherichia coli BL21 (DE3) using FITC-beta casein as substrate assessed as degradation of substrate peptide at 50 uM preincubated for 15 mins followed by substrate addition measured every 30 mins for 2 hrs by fluorescence assay
Escherichia coli = assay: Antibacterial activity against Escherichia coli M5418 harboring deltaacrB/deltaacrD/deltaacrEF::spc deltaemrBdeltaemrYdeltaentS::cam deltamacB deltamdtC deltamdtF mutant assessed as bacterial growth inhibition at 100 uM after 18 hrs by 2-fold dilution method; format: functional, organism-based
How it was run: (§2)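 Broth dilution MIC: cells subcultured 1:100 in LB and grown to OD600 ~1.0. Inoculated at 10^5 cells/mL in LB with 2-fold increasing compound concentrations, up to 100 µM. Incubated 18 h at 37 °C; growth scored visually.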

Pseudomonas aeruginosa = assay: Antibacterial activity against Pseudomonas aeruginosa PAO1116 harboring deltamexAB-oprM/deltamexCD-oprj/deltamexEF-oprN/deltaJK/deltamexXY/deltatriABC mutant assessed as bacterial growth inhibition at 100 uM after 18 hrs by 2-fold dilution method; format: functional, organism-based; how it was run: as §2
[9] = biological target: ATP-dependent Clp protease proteolytic subunit (Escherichia coli (strain K12)) (UniProt P0A6G7); assay: Ratio of EC50 for Escherichia coli BLR (DE3) ClpP using FITC-beta casein as substrate to ratio of EC50 for Escherichia coli ClpP using Abz-DFAPKMALVPYNO2 as substrate
Beta-casein (Bos taurus) = biological target: T2, Beta-casein (Bos taurus) (UniProt P02666); assay: Intrinsic proteolytic activity against fluorescein isothiocyanate-conjugated bovine milk beta casein at 50 uM preincubated for 15 mins followed by substrate addition measured every 30 mins for 6 hrs by fluorescence assay
T2 sequence (whole entry): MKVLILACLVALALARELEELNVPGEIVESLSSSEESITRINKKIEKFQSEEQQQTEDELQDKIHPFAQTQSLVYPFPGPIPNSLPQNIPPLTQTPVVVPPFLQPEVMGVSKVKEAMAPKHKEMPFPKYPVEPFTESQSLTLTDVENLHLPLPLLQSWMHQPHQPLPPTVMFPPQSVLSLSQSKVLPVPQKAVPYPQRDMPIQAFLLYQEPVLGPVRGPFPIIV
How it was run: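 Enzyme-free control: compound (50 µM) incubated with FITC-β-casein (1.92 µM) in 25 mM Tris-HCl pH 7.5, 100 mM KCl. Substrate cleavage read as fluorescence at 538 nm emission after 485 nm excitation.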

T1 sequence (P0A6G7 whole entry): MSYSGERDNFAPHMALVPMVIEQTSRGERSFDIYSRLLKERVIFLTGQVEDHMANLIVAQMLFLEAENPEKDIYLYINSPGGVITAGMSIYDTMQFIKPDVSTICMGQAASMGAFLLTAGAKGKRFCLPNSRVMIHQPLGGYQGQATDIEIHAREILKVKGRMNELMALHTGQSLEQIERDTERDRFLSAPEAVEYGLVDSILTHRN
Sequence of ATP-dependent Clp protease proteolytic subunit (Escherichia coli (strain K12)) (P0A6G7 whole entry): as above
Sequence of ATP-dependent Clp protease proteolytic subunit (Bacillus subtilis (strain 168)) (P80244 whole entry, looked up): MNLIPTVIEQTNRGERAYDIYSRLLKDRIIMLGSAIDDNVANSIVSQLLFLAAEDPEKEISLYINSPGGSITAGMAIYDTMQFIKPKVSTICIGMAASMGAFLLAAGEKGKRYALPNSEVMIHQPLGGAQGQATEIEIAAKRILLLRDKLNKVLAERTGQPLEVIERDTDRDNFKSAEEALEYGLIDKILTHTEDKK

EC50 [2] [µM]	EC50 [4] [µM]	SMILES	Activity [1]	further results
–	–	CC1(C)C=Cc2c(ccc3c4c(n(O)c23)C(C)(C)C2C[C@]35CCCN3C(=O)[C@]2(NC5=O)C4=O)O1 (some centres not stated)	inactive	–
–	–	CC1(C)C=Cc2c(ccc3c4c([nH]c23)C(C)(C)C2C[C@]35CCCN3C(=O)[C@@]2(C4)NC5=O)O1 (some centres not stated)	inactive	–
–	–	CC1(C)C=Cc2c(ccc3c2[N+]([O-])=C2C3=C[C@@]34NC(=O)[C@]5(CCCN5C3=O)CC4C2(C)C)O1 (some centres not stated)	inactive	–
–	–	CC1(C)C=Cc2c(ccc3c2NC(=O)[C@@]32C[C@@]34NC(=O)[C@]5(CCCN5C3=O)C[C@H]4C2(C)C)O1	inactive	–
25.4	22.2	CCOC(=O)[C@@H]1C(=O)C[C@@](O)(c2ccc(Br)cc2)C[C@H]1C=C(Cl)Cl	–	Activity [3]: inactive; Activity (Bacillus [5]): inactive
–	–	C=CC(C)(C)[C@@]12Nc3c(ccc4c3C=CC(C)(C)O4)[C@]1(O)C[C@H]1C(=O)N3CCC[C@]3(O)C(=O)N12	inactive	–
0.1	1.2	C[C@@H]1C[C@H]2C(=O)OC[C@H](NC(=O)[C@H](Cc3ccccc3)NC(=O)/C=C/C=C/C=C/C=C/C=C/C(=O)NC3=C(O)CCC3=O)C(=O)N3CCC[C@H]3C(=O)N(C)[C@@H](C)C(=O)N[C@@H](C)C(=O)N2C1 (X1-FSP[NMeA]A[Pro(4R-Me)]; ester 2-C)	–	Ratio EC50 [9]: 10

SMILES	EC50 [2] [µM]	EC50 [4] [µM]	Activity [1]	further results
CC1(C)C=Cc2c(ccc3c2NC(=O)[C@@]32[C@H](O)[C@@]34NC(=O)[C@]5(CCCN5C3=O)C[C@H]4C2(C)C)O1 [SCLEROTIAMIDE]	39.6	87.5	29900 RFU	Activity [6]: Tde; Activity [7]: inactive; Activity (Bacillus [8]): inactive; Activity (Escherichia coli): inactive; Activity (Pseudomonas aeruginosa): inactive; Ratio EC50 [9]: 2.2; Activity (Beta-casein (Bos taurus)): inactive
